In brackets after ≈: the same amount, converted by molar mass. Activity calls are given as the source filed them. The rule behind the calls is not given here.
Key:
Streptococcus pneumoniae = assay: Antibacterial activity against Streptococcus pneumoniae ATCC 49619 after 20 hrs by CLSI based-broth microdilution method; assay type: functional
Outline: (§1)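 Streptococci tested in Brain Heart Infusion broth. Two-fold dilutions from 256 to 0.5 μg/mL, inoculum approx. 5 × 10^5 CFU/mL. Incubated 20 h at 37 °C. MIC is the lowest concentration without visible growth.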

Staphylococcus aureus [1] = assay: Antibacterial activity against Staphylococcus aureus ATCC 29213 after 20 hrs by CLSI based-broth microdilution method; assay type: functional
Outline: (§2)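 Broth microdilution in cation-adjusted Mueller-Hinton broth. Two-fold serial dilutions from 256 μg/mL down to 0.5 μg/mL. Inoculum approx. 5 × 10^5 CFU/mL. Incubated 20 h at 37 °C. MIC taken as the lowest concentration with no observable growth.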

Staphylococcus aureus [2] = assay: Antibacterial activity against Staphylococcus aureus ATCC 25923 after 20 hrs by CLSI based-broth microdilution method; assay type: functional; outline: as §2
Clostridioides difficile [3] = assay: Antibacterial activity against Clostridium difficile ribotype 002 measured after 48 hrs under anaerobic condition by CLSI based-broth microdilution method; assay type: functional
Outline: (§3)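 Compounds dissolved in DMSO. Media pre-reduced 3 h in an anaerobic chamber. Colonies from overnight anaerobic GAM agar grown to early log phase in BHI plus 0.5% w/v yeast extract and 0.05% L-cysteine. Adjusted to 0.5 McFarland, diluted 100 μL into 15 mL. Mixed 1:1 with serially diluted agents. Incubated anaerobically at 37 °C, growth read at 48 h, triplicate.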

Enterococcus faecalis = assay: Antibacterial activity against Enterococcus faecalis ATCC 19433 after 20 hrs by CLSI based-broth microdilution method; assay type: functional
Outline: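 Broth microdilution MIC. Two-fold serial dilutions from 256 μg/mL down to 0.5 μg/mL. Inoculum approx. 5 × 10^5 CFU/mL. Read after 20 h at 37 °C. MIC is the lowest concentration with no observable growth.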

Clostridioides difficile [4] = assay: Antibacterial activity against Clostridium difficile ribotype 002 assessed as reduction in bacterial toxin A production at sub-inhibitory concentration incubated for 48 hrs under anaerobic condition by ELISA; assay type: functional, organism-based
Outline: (§4)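 Incubated anaerobically at 37 °C for 48 h. Supernatants cleared at 10,000 × g for 2 min. TcdA and TcdB quantified by commercial ELISA, normalized to drug-free control. Duplicate, with technical and biological repeats.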

[5] = Antibacterial activity against Staphylococcus saprophyticus ATCC 15305 after 20 hrs by CLSI based-broth microdilution method; assay type: functional, Staphylococcus saprophyticus subsp. saprophyticus; outline: as §2
Clostridioides difficile [6] = assay: Antibacterial activity against Clostridium difficile ribotype 027 measured after 48 hrs under anaerobic condition by CLSI based-broth microdilution method; assay type: functional; outline: as §3
Clostridioides difficile [7] = assay: Antibacterial activity against Clostridium difficile ribotype 027 assessed as reduction in bacterial toxin A production at sub-inhibitory concentration incubated for 48 hrs under anaerobic condition by ELISA; assay type: functional, organism-based; outline: as §4
[8] = tested on: Staphylococcus epidermidis; assay: Antibacterial activity against Staphylococcus epidermidis ATCC 12228 after 20 hrs by CLSI based-broth microdilution method; assay type: functional; outline: as §2
Clostridioides difficile [9] = assay: Antibacterial activity against Clostridium difficile ATCC 9689 assessed as reduction in bacterial toxin B production at sub-inhibitory concentration incubated for 48 hrs under anaerobic condition by ELISA; assay type: functional, organism-based; settings: ATCC 9689 = DSM 1296; outline: as §4
Streptococcus pyogenes = assay: Antibacterial activity against Streptococcus pyogenes ATCC 19615 after 20 hrs by CLSI based-broth microdilution method; assay type: functional; outline: as §1
Streptococcus agalactiae = assay: Antibacterial activity against Streptococcus agalactiae ATCC 12386 after 20 hrs by CLSI based-broth microdilution method; assay type: functional; outline: as §1
Clostridioides difficile [10] = assay: Antibacterial activity against Clostridium difficile ATCC 9689 after measured 48 hrs under anaerobic condition by CLSI based-broth microdilution method; assay type: functional; settings: ATCC 9689 = DSM 1296; outline: as §3
Clostridioides difficile [11] = assay: Antibacterial activity against Clostridium difficile ribotype 027 assessed as reduction in bacterial toxin B production at sub-inhibitory concentration incubated for 48 hrs under anaerobic condition by ELISA; assay type: functional, organism-based; outline: as §4
Clostridioides difficile [12] = assay: Antibacterial activity against Clostridium difficile ribotype 002 assessed as reduction in bacterial toxin B production at sub-inhibitory concentration incubated for 48 hrs under anaerobic condition by ELISA; assay type: functional, organism-based; outline: as §4
Clostridioides difficile [13] = assay: Antibacterial activity against Clostridium difficile ATCC 9689 assessed as reduction in bacterial toxin A production at sub-inhibitory concentration incubated for 48 hrs under anaerobic condition by ELISA; assay type: functional, organism-based; settings: ATCC 9689 = DSM 1296; outline: as §4

SMILES	MIC (Streptococcus pneumoniae)	MIC (Staphylococcus aureus [1])	MIC (Staphylococcus aureus [2])	further results
O=C(O)c1cc(C(F)(F)F)ccc1Cc1ccc(Sc2ccc(Cl)c(Cl)c2)c([N+](=O)[O-])c1	2 µg/mL (≈ 3.98 µM)	8 µg/mL (≈ 15.9 µM)	–	–
O=C(O)c1ccccc1Cc1ccc(Sc2ccc(Cl)c(Cl)c2)c([N+](=O)[O-])c1	16 µg/mL (≈ 36.8 µM)	16 µg/mL (≈ 36.8 µM)	16 µg/mL (≈ 36.8 µM)	–
CN[C@H](CC(C)C)C(=O)N[C@H]1C(=O)N[C@@H](CC(N)=O)C(=O)N[C@H]2C(=O)N[C@H]3C(=O)N[C@H](C(=O)N[C@H](C(=O)O)c4cc(O)cc(O)c4-c4cc3ccc4O)[C@H](O)c3ccc(c(Cl)c3)Oc3cc2cc(c3O[C@@H]2O[C@H](CO)[C@@H](O)[C@H](O)[C@H]2O[C@H]2C[C@](C)(N)[C@H](O)[C@H](C)O2)Oc2ccc(cc2Cl)[C@H]1O [VANCOMYCIN]	–	–	–	MIC (Clostridioides difficile [3]): 2 µg/mL (≈ 1.38 µM); MIC (Enterococcus faecalis): 1 µg/mL (≈ 0.69 µM); Activity (Clostridioides difficile [4]): inactive; MIC [5]: 0.25 µg/mL (≈ 0.173 µM); MIC (Clostridioides difficile [6]): 2 µg/mL (≈ 1.38 µM); Activity (Clostridioides difficile [7]): inactive; MIC [8]: 0.5 µg/mL (≈ 0.345 µM); Activity (Clostridioides difficile [9]): inactive; MIC (Streptococcus pyogenes): 1 µg/mL (≈ 0.69 µM); MIC (Streptococcus agalactiae): 2 µg/mL (≈ 1.38 µM); MIC (Clostridioides difficile [10]): 4 µg/mL (≈ 2.76 µM); Activity (Clostridioides difficile [11]): inactive; Activity (Clostridioides difficile [12]): inactive; Activity (Clostridioides difficile [13]): inactive
O=C(O)c1cccc(Cc2ccc(Sc3ccc(Cl)c(Cl)c3)c([N+](=O)[O-])c2)c1	> 256 µg/mL	> 256 µg/mL	> 256 µg/mL	–
COc1ccc(C(=O)O)c(C(=O)c2ccc(Sc3ccc(Cl)c(Cl)c3)c([N+](=O)[O-])c2)c1	8 µg/mL (≈ 16.7 µM)	8 µg/mL (≈ 16.7 µM)	16 µg/mL (≈ 33.5 µM)	–
Nc1ccccc1Sc1ccc(C(=O)c2ccccc2C(=O)O)cc1[N+](=O)[O-]	256 µg/mL (≈ 649 µM)	–	–	–
O=C(O)c1ccc(Cl)cc1C(=O)c1ccc(Sc2ccc(Cl)c(Cl)c2)c([N+](=O)[O-])c1	8 µg/mL (≈ 16.6 µM)	8 µg/mL (≈ 16.6 µM)	8 µg/mL (≈ 16.6 µM)	–
COc1ccccc1Cc1ccc(Sc2ccc(Cl)c(Cl)c2)c([N+](=O)[O-])c1	> 256 µg/mL	> 256 µg/mL	> 256 µg/mL	–
Cc1ccc(C(=O)O)c(Cc2ccc(Sc3ccc(Cl)c(Cl)c3)c([N+](=O)[O-])c2)c1	4 µg/mL (≈ 8.92 µM)	4 µg/mL (≈ 8.92 µM)	4 µg/mL (≈ 8.92 µM)	–
O=C(O)c1cccc(C(=O)c2ccc(Sc3ccc(Cl)c(Cl)c3)c([N+](=O)[O-])c2)c1	> 256 µg/mL	32 µg/mL (≈ 71.4 µM)	> 256 µg/mL	–
O=C(O)c1ccc(F)cc1Cc1ccc(Sc2ccc(Cl)c(Cl)c2)c([N+](=O)[O-])c1	4 µg/mL (≈ 8.84 µM)	8 µg/mL (≈ 17.7 µM)	8 µg/mL (≈ 17.7 µM)	–
O=C(O)c1cc(Cl)ccc1C(=O)c1ccc(Sc2ccc(Cl)c(Cl)c2)c([N+](=O)[O-])c1	8 µg/mL (≈ 16.6 µM)	4 µg/mL (≈ 8.29 µM)	8 µg/mL (≈ 16.6 µM)	–

From ChEMBL document CHEMBL4706572, “Benzyl and benzoyl benzoic acid inhibitors of bacterial RNA polymerase-sigma factor interaction” (Eur J Med Chem, 2020)
